pIC50: −log10 of the molar value. Calls of active or inactive are those of the source. The rule behind the calls is not given here.
Key:
[1] = target: T1, Corticotropin-releasing factor receptor 1 (Rattus norvegicus, UniProt P35353); assay: Displacement of [125I]Tyr-ovine-CRF from CRF1 receptor in rat frontal cortex homogenate by gamma counting; type: tissue-based
T1 sequence (P35353 whole entry): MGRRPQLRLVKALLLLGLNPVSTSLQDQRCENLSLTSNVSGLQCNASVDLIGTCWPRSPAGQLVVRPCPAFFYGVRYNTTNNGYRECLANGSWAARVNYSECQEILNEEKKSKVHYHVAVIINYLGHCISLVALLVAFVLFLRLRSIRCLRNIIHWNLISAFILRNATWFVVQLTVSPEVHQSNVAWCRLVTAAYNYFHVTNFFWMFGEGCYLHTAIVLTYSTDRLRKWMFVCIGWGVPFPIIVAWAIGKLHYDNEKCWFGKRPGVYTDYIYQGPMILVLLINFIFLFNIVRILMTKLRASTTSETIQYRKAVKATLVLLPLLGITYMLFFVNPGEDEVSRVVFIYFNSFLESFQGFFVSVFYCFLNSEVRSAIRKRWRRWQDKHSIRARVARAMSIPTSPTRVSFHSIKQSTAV
How it was run: (§1)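 Washed homogenates of frozen rat frontal cortex (CRF1, 25 μg/well) or porcine choroid plexus (CRF2, 10 μg/well) in 50 mM Hepes pH 7.0, 10 mM MgCl2, 2 mM EGTA, protease inhibitors, 0.005% Triton X-100. Ligand 150 pM 125I-ovine-CRF (CRF1) or 100 pM 125I-sauvagine (CRF2). Incubation 2 h at 21 °C, then filtration and gamma counting. Nonspecific binding: 1 μM CRF1 reference antagonist or 1 μM α-helical CRF(9-41). IC50 from 5- or 10-point curves by nonlinear regression.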

[2] = (§2) Displacement of [125I]sauvagine from CRF2 receptor in pig choroid plexus homogenate by gamma counting; type: tissue-based, Sus scrofa; how it was run: as §1
Sus scrofa = organism: Sus scrofa; assay: as §2; type: tissue-based; how it was run: as §1
[3] = Octanol-water partition coefficient, log D at pH 7.4; type: physicochemical
[4] = target: T2, Corticotropin-releasing factor receptor 1 (Homo sapiens, UniProt P34998); assay: Antagonist activity at CRF1 receptor in human Y79 cells assessed as inhibition of CRF-stimulated cAMP production by HTRF method
T2 sequence (P34998 whole entry): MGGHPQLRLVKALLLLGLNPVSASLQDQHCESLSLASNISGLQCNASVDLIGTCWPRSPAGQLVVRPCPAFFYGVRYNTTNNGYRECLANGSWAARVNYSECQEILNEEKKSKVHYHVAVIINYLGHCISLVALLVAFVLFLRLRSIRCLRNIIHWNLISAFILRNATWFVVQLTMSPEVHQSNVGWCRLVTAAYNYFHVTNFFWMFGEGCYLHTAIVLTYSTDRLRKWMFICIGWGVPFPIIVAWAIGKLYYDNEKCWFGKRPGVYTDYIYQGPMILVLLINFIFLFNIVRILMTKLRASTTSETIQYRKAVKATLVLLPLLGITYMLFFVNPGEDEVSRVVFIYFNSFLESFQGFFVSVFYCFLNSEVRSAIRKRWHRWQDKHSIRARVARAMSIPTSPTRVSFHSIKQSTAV

[5] = Clearance in Sprague-Dawley rat at 2 mg/kg, iv; type: ADME, organism-based; set-up: dose 2 mg/kg, route intravenous; settings: in vivo
How it was run: (§3)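 Male Sprague-Dawley rats; iv 2 mg/kg in PEG:ethanol 90:10 (v/v) at 1 mL/kg, or oral 10 mg/kg as 1% Tween 80 in 0.5% methylcellulose suspension at 3 mL/kg; n = 3 per route. Jugular catheter blood taken to 24 h postdose. Plasma was protein-precipitated with acetonitrile and assayed by LC/MS/MS.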

[6] = Volume of distribution at steady state in Sprague-Dawley rat at 2 mg/kg, iv; type: ADME, organism-based; set-up: dose 2 mg/kg, route intravenous; settings: in vivo, read-out: Vdss; how it was run: as §3
[7] = Half life in Sprague-Dawley rat at 2 mg/kg, iv; type: ADME, organism-based; set-up: dose 2 mg/kg, route intravenous; settings: in vivo; how it was run: as §3
[8] = AUC in Sprague-Dawley rat at 10 mg/kg, po; type: ADME, organism-based; set-up: dose 10 mg/kg, route oral; settings: plasma; how it was run: as §3
[9] = Cmax in Sprague-Dawley rat at 10 mg/kg, po; type: ADME, organism-based; set-up: dose 10 mg/kg, route oral; settings: in vivo; how it was run: as §3
[10] = Oral bioavailability in Sprague-Dawley rat at 10 mg/kg; type: ADME, organism-based; settings: in vivo; how it was run: as §3
Rattus norvegicus [11] = assay: Hepatic blood flow in Sprague-Dawley rat at 2 mg/kg, iv; type: ADME, organism-based, Liver; set-up: dose 2 mg/kg, route intravenous; settings: in vivo
[12] = Clearance in cynomolgus monkey at 2 mg/kg, iv; type: ADME, organism-based, Macaca fascicularis; set-up: dose 2 mg/kg, route intravenous; settings: in vivo
How it was run: (§4)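 Cynomolgus monkeys, n = 3 per route. Iv dose 2 mg/kg in PEG:ethanol 90:10 (v/v), 1 mL/kg, sampled from jugular vein. Oral dose 10 mg/kg as suspension in 1% Tween in 0.5% methylcellulose, 3 mL/kg, sampled from femoral vein. Sampling to 24 h; plasma measured by LC/MS/MS.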

[13] = Volume of distribution at steady state in cynomolgus monkey at 2 mg/kg, iv; type: ADME, organism-based, Macaca fascicularis; set-up: dose 2 mg/kg, route intravenous; settings: in vivo, read-out: Vdss; how it was run: as §4
[14] = Half life in cynomolgus monkey at 2 mg/kg, iv; type: ADME, organism-based, Macaca fascicularis; set-up: dose 2 mg/kg, route intravenous; settings: in vivo; how it was run: as §4
[15] = AUC in cynomolgus monkey at 10 mg/kg, po; type: ADME, organism-based, Macaca fascicularis; set-up: dose 10 mg/kg, route oral; settings: plasma; how it was run: as §4
[16] = Cmax in cynomolgus monkey at 10 mg/kg, po; type: ADME, organism-based, Macaca fascicularis; set-up: dose 10 mg/kg, route oral; settings: in vivo; how it was run: as §4
[17] = Oral bioavailability in cynomolgus monkey at 10 mg/kg; type: ADME, organism-based, Macaca fascicularis; settings: in vivo; how it was run: as §4
Rattus norvegicus [18] = assay: Plasma concentration in Sprague-Dawley rat at 1 mg/kg, po; type: ADME, organism-based; set-up: dose 1 mg/kg, route oral; settings: in vivo
Rattus norvegicus [19] = assay: Plasma concentration in Sprague-Dawley rat at 3 mg/kg, po; type: ADME, organism-based; set-up: dose 3 mg/kg, route oral; settings: in vivo
Rattus norvegicus [20] = assay: Plasma concentration in Sprague-Dawley rat at 10 mg/kg, po; type: ADME, organism-based; set-up: dose 10 mg/kg, route oral; settings: in vivo
Rattus norvegicus [21] = assay: Free plasma concentration in Sprague-Dawley rat at 1 mg/kg, po; type: ADME, organism-based; set-up: dose 1 mg/kg, route oral; settings: in vivo
Rattus norvegicus [22] = assay: Free plasma concentration in Sprague-Dawley rat at 3 mg/kg, po; type: ADME, organism-based; set-up: dose 3 mg/kg, route oral; settings: in vivo
Rattus norvegicus [23] = assay: Free plasma concentration in Sprague-Dawley rat at 10 mg/kg, po; type: ADME, organism-based; set-up: dose 10 mg/kg, route oral; settings: in vivo
[24] = Unbound fraction in rat plasma after 3 hrs by equilibrium dialysis method; type: ADME, cell-free
How it was run: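 Rat plasma spiked with compound, then equilibrium-dialysed against isotonic phosphate buffer for 3 h at 37 °C. Compound in the plasma and buffer samples was quantified by LC/MS/MS after acetonitrile protein precipitation with internal standard. Unbound fraction was taken as the buffer-to-plasma concentration ratio.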

Rattus norvegicus [25] = assay: Ex vivo displacement of [125I-Tyro]-sauvagine from CRF1 receptor in Sprague-Dawley rat parietal cortex at 1 mg/kg, po by autoradiography; type: functional
How it was run: (§5)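 Brains from orally dosed rats taken after the defensive withdrawal test. 20 μm cryostat sections preincubated 1 min, then incubated 20 min at 22–24 °C with 0.15–0.20 nM [125I-Tyro]sauvagine in 50 mM HEPES pH 7.2 buffer. Nonspecific binding from vehicle sections with 1 μM reference CRF1 antagonist. Parietal cortex occupancy read by autoradiography and computed relative to vehicle specific binding.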

Rattus norvegicus [26] = assay: Ex vivo displacement of [125I-Tyro]-sauvagine from CRF1 receptor in Sprague-Dawley rat parietal cortex at 3 mg/kg, po by autoradiography; type: functional; how it was run: as §5
Rattus norvegicus [27] = assay: Ex vivo displacement of [125I-Tyro]-sauvagine from CRF1 receptor in Sprague-Dawley rat parietal cortex at 10 mg/kg, po by autoradiography; type: functional; how it was run: as §5
Rattus norvegicus [28] = assay: Anxiolytic activity in Sprague-Dawley rat assessed as decrease in latency to exit dark chamber at 1 mg/kg, po after 1 hr by defensive withdrawal test; type: functional; set-up: scale not given: the % may be the effect or the level left
How it was run: (§6)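 Male Sprague-Dawley rats (180–300 g), dosed po 1 h before testing in 0.25% methylcellulose suspension (bead-milled), 2 mL/kg. Blind observer recorded the latency to leave a dark chamber placed in an illuminated open field (all four paws out) over 15 min. ANOVA with Fisher's LSD, p < 0.05.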

Rattus norvegicus [29] = assay: Anxiolytic activity in Sprague-Dawley rat assessed as decrease in latency to exit dark chamber at 3 mg/kg, po after 1 hr by defensive withdrawal test; type: functional; set-up: scale not given: the % may be the effect or the level left; how it was run: as §6
Rattus norvegicus [30] = assay: Anxiolytic activity in Sprague-Dawley rat assessed as decrease in latency to exit dark chamber at 10 mg/kg, po after 1 hr by defensive withdrawal test; type: functional; set-up: scale not given: the % may be the effect or the level left; how it was run: as §6
Rattus norvegicus [31] = assay: Anxiolytic activity in po dosed Sprague-Dawley rat assessed as minimal effective dose by defensive withdrawal test; type: functional; settings: read-out: MED; how it was run: as §6

Q: With COC[C@@H](C1CC1)n1cc(Cl)nc(Nc2cc(C)c(OC)cc2C)c1=O as the compound, how does the pIC50 [1] read?
A: The pIC50 was 9.59.

Q: What about the pIC50 [2] of the same compound?
A: The pIC50 was under 5.00.

Q: And the Activity (Sus scrofa)?
A: Its Activity is “inactive”.

Q: And the logD [3]?
A: The logD was 4.35.

Q: And the pIC50 [4]?
A: Its pIC50 is 8.72.

Q: And the clearance [5]?
A: Its clearance is 170 mL/min/kg.

Q: And the Vd [6]?
A: Its Vd is 97 L/kg.

Q: What about the half-life [7] of the same compound?
A: Its half-life is 18 h.

Q: What about the AUC [8] of the same compound?
A: Its AUC is 0.36 µM·h.

Q: What about the Cmax [9] of the same compound?
A: The Cmax was 52 nM.

Q: And the bioavailability [10]?
A: Its bioavailability is 14%.

Q: What about the QH (Rattus norvegicus [11]) of the same compound?
A: The QH was 55 mL/min/kg.

Q: What about the clearance [12] of the same compound?
A: The clearance was 21 mL/min/kg.

Q: And the Vd [13]?
A: The Vd was 7.7 L/kg.

Q: And the half-life [14]?
A: Its half-life is 9.3 h.

Q: And the AUC [15]?
A: The AUC was 0.41 µM·h.

Q: And the Cmax [16]?
A: Its Cmax is 32 nM.

Q: And the bioavailability [17]?
A: The bioavailability was 2%.

Q: And the concentration (Rattus norvegicus [18])?
A: The concentration was 4.9 nM.

Q: What about the concentration (Rattus norvegicus [19]) of the same compound?
A: Its concentration is 14 nM.

Q: And the concentration (Rattus norvegicus [20])?
A: The concentration was 76 nM.

Q: What about the “Cp(f)” value (Rattus norvegicus [21]) of the same compound?
A: Its value is 0.1 nM.

Q: What about the “Cp(f)” value (Rattus norvegicus [22]) of the same compound?
A: The value was 0.29 nM.

Q: And the “Cp(f)” value (Rattus norvegicus [23])?
A: The value was 1.6 nM.

Q: And the fraction unbound at 3 h [24]?
A: The fraction unbound at 3 h was 0.021.

Q: What about the Activity (Rattus norvegicus [25]) of the same compound?
A: Its Activity is 37%.

Q: And the Activity (Rattus norvegicus [26])?
A: Its Activity is 72%.

Q: And the Activity (Rattus norvegicus [27])?
A: Its Activity is 94%.

Q: And the Activity (Rattus norvegicus [28])?
A: Its Activity is under 5%.

Q: What about the Activity (Rattus norvegicus [29]) of the same compound?
A: Its Activity is 60%.

Q: What about the Activity (Rattus norvegicus [30]) of the same compound?
A: Its Activity is 65%.

Q: And the minimal effective dose (Rattus norvegicus [31])?
A: The minimal effective dose was 3 mg/kg.
